Data: ChEMBL document CHEMBL4308922, “Design and Evaluation of Heterobivalent PAR1-PAR2 Ligands as Antagonists of Calcium Mobilization” (ACS Med Chem Lett, 2019)
Active and inactive are the calls of the source. No cut-off for these calls is given here.

Assays:
Homo sapiens = species on record: Homo sapiens; assay: (§1) Antagonist activity at PAR1/PAR2 in human EAhy926 cells assessed as inhibition of SFLLRN-NH2-induced intracellular calcium mobilization preincubated for 15 mins followed by SFLLRN-NH2 addition by Fluo-4-AM dye based fluorescence assay; format: cell-based
Outline: (§2)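 Cells cultured to confluence over ~48 h in 96-well plates, Fluo-4/AM loaded; antagonist added, then PAR1/2 agonist SFLLRN-NH2 at 3.16 μM. Curves from triplicate wells on a single plate fitted by four-variable nonlinear regression for IC50; SEM reported.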

[1] = target: T1, Proteinase-activated receptor 1 (Homo sapiens) (UniProt P25116); assay: (§3) Antagonist activity at PAR1 in human EAhy926 cells assessed as inhibition of TFLLRN-NH2-induced intracellular calcium mobilization preincubated for 15 mins followed by TFLLRN-NH2 addition by Fluo-4-AM dye based fluorescence assay; format: functional, cell-based
T1 sequence (whole entry): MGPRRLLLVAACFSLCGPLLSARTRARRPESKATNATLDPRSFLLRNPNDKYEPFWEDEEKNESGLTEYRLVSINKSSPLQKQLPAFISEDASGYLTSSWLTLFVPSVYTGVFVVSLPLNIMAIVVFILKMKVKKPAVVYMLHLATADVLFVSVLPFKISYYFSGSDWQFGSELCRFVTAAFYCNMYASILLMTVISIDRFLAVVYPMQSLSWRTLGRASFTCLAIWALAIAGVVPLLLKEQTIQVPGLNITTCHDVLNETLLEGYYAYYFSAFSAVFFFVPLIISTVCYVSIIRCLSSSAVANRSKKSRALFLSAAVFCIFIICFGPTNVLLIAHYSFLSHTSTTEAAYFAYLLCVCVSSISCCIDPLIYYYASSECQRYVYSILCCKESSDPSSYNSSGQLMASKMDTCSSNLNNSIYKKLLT
Outline: (§4)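 Adherent cells grown in 96-well plates to confluence (~48 h), loaded with Fluo-4/AM; antagonist added, then PAR1 agonist TFLLRN-NH2 at 5 μM. Concentration–response curves from N = 3 on a single plate, fitted by four-variable nonlinear regression to give IC50; errors as SEM.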

[2] = target: Proteinase-activated receptor 2 (Homo sapiens) (UniProt P55085); assay: (§5) Antagonist activity at PAR2 in human EAhy926 cells assessed as inhibition of SLIGKV-NH2-induced intracellular calcium mobilization preincubated for 15 mins followed by SLIGKV-NH2 addition by Fluo-4-AM dye based fluorescence assay; format: functional, cell-based
Outline: (§6)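 Confluent adherent cells (~48 h growth in 96-well plates) loaded with Fluo-4/AM calcium dye; antagonist added before PAR2 agonist SLIGKV-NH2 at 5 μM. IC50 from four-variable nonlinear regression of concentration–response data, N = 3 on one plate, SEM error bars.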

[3] = as §1; format: cell-based; conditions: EA.hy 926; outline: as §2
[4] = target: T2, Proteinase-activated receptor 1 (Homo sapiens, UniProt P25116); assay: as §3; format: functional, cell-based; outline: as §4
T2 sequence (P25116 whole entry): T1 sequence (whole entry)

[5] = target: T3, Proteinase-activated receptor 2 (Homo sapiens, UniProt P55085); assay: as §5; format: functional, cell-based; outline: as §6
T3 sequence (P55085 whole entry): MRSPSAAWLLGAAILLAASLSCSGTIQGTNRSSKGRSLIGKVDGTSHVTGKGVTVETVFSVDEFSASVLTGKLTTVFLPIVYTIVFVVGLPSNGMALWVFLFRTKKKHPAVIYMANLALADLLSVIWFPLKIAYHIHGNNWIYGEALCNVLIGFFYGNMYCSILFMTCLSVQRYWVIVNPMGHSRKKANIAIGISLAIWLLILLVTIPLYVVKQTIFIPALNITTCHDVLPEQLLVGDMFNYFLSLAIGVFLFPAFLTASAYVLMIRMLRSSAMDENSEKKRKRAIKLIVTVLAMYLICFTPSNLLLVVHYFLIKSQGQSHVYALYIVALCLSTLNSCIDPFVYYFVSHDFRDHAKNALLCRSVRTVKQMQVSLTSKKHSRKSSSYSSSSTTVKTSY

[6] = target: T3, Proteinase-activated receptor 2; assay: (§7) Antagonist activity at PAR2 in human MDA-MB-231 cells assessed as inhibition of SLIGKV-NH2-induced intracellular calcium mobilization preincubated for 15 mins followed by SLIGKV-NH2 addition by Fluo-4-AM dye based fluorescence assay; format: functional, cell-based; outline: as §6
[7] = target: Proteinase-activated receptor 2 (Homo sapiens) (UniProt P55085); assay: (§8) Antagonist activity at PAR2 in human EAhy926 cells assessed as inhibition of trypsin-induced intracellular calcium mobilization preincubated for 15 mins followed by trypsin addition by Fluo-4-AM dye based fluorescence assay; format: functional, cell-based
Outline: (§9)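 Fluo-4/AM-loaded confluent cells; antagonist added before 5 nM trypsin as PAR2-activating protease; calcium mobilization concentration–response fitted for IC50.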

[8] = target: Proteinase-activated receptor 2 (Homo sapiens) (UniProt P55085); assay: as §7; format: functional, cell-based; outline: as §6
[9] = target: T1, Proteinase-activated receptor 1 (Homo sapiens); assay: (§10) Antagonist activity at PAR1 in human MDA-MB-231 cells assessed as inhibition of TFLLRN-NH2-induced intracellular calcium mobilization preincubated for 15 mins followed by TFLLRN-NH2 addition by Fluo-4-AM dye based fluorescence assay; format: functional, cell-based; outline: as §4
MDA-MB-231 = assay: (§11) Antagonist activity at PAR1/PAR2 in human MDA-MB-231 cells assessed as inhibition of SFLLRN-NH2-induced intracellular calcium mobilization preincubated for 15 mins followed by SFLLRN-NH2 addition by Fluo-4-AM dye based fluorescence assay; format: cell-based; outline: as §2
[10] = target: T3, Proteinase-activated receptor 2; assay: as §8; format: functional, cell-based; outline: as §9
[11] = target: T2, Proteinase-activated receptor 1; assay: as §10; format: functional, cell-based; outline: as §4
[12] = target: T1, Proteinase-activated receptor 1 (Homo sapiens); assay: (§12) Antagonist activity at PAR1 in human EAhy926 cells assessed as inhibition of thrombin-induced intracellular calcium mobilization preincubated for 15 mins followed by thrombin addition by Fluo-4-AM dye based fluorescence assay; format: functional, cell-based
Outline: (§13)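 Fluo-4/AM-loaded confluent EA.hy926 monolayers; antagonist added before 1 nM thrombin as activating protease; calcium mobilization curves fitted for IC50.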

[13] = target: T2, Proteinase-activated receptor 1; assay: as §12; format: functional, cell-based; outline: as §13
[14] = Half life in mouse plasma at 10 uM by LC-MS/MS analysis; format: ADME, cell-free
[15] = as §11; format: cell-based; outline: as §2

## CC1(C)CN(C(=O)[C@H]2CC[C@H](C(=O)NCCOCCOCCOCCOCCOCCOCCOCCOCCOCCOCCn3cc(CCC(=O)NCC[C@H](NC(=O)[C@H](Cc4ccc(F)c(F)c4)NC(=O)Nc4ccc5c(CN6CCCC6)nn(Cc6c(Cl)cccc6Cl)c5c4)C(=O)NCc4ccccc4)nn3)CC2)CCN1C(=O)c1cn2nc(-c3ccc(F)cc3)cc(-c3ccc(F)cc3)c2n1
Homo sapiens
  inhibition: Active
[1]
  inhibition: Active
[2]
  inhibition: Active

## CC(C)c1cc(-c2ccc(F)cc2)nn2cc(C(=O)N3CCN(C(=O)CCC(=O)NCCOCCOCCOCCOCCOCCOCCOCCOCCn4cc(CCC(=O)NCC[C@H](NC(=O)[C@H](Cc5ccc(F)c(F)c5)NC(=O)Nc5ccc6c(CN7CCCC7)nn(Cc7c(Cl)cccc7Cl)c6c5)C(=O)NCc5ccccc5)nn4)CC3(C)C)nc12
[3]
  IC50: 3 µM
[4]
  IC50: 0.13 µM
[5]
  IC50: > 50 µM

## COCc1cn(CCOCCOCCOCCOCCOCCOCCOCCOCCOCCOCCNC(=O)CCC(=O)N2CCN(C(=O)c3cn4nc(-c5ccc(F)cc5)cc(C(C)C)c4n3)C(C)(C)C2)nn1
Homo sapiens
  inhibition: inactive
[6]
  IC50: 0.86 µM
[7]
  inhibition: inactive
[5]
  IC50: 7 µM

## CC1(C)CN(C(=O)[C@H]2CC[C@H](C(=O)O)CC2)CCN1C(=O)c1cn2nc(-c3ccc(F)cc3)cc(-c3ccc(F)cc3)c2n1
[8]
  inhibition: Active
[2]
  inhibition: Active

## CC(C)c1cc(-c2ccc(F)cc2)nn2cc(C(=O)N3CCN(C(=O)CCC(=O)NCCOCCOCCOCCOCCOCCOCCOCCOCCOCCOCCn4cc(CCC(=O)NCC[C@H](NC(=O)[C@H](Cc5ccc(F)c(F)c5)NC(=O)Nc5ccc6c(CN7CCCC7)nn(Cc7c(Cl)cccc7Cl)c6c5)C(=O)NCc5ccccc5)nn4)CC3(C)C)nc12
[3]
  IC50: > 50 µM
[4]
  IC50: 0.04 µM
[5]
  IC50: > 50 µM

## CC1(C)CN(C(=O)[C@H]2CC[C@H](C(=O)NCCOCCOCCOCCOCCOCCOCCOCCOCCn3cc(CCC(=O)NCC[C@H](NC(=O)[C@H](Cc4ccc(F)c(F)c4)NC(=O)Nc4ccc5c(CN6CCCC6)nn(Cc6c(Cl)cccc6Cl)c5c4)C(=O)NCc4ccccc4)nn3)CC2)CCN1C(=O)c1cn2nc(-c3ccc(F)cc3)cc(-c3ccc(F)cc3)c2n1
Homo sapiens
  inhibition: Active
[1]
  inhibition: Active
[2]
  inhibition: Active

## CC(C)c1cc(-c2ccc(F)cc2)nn2cc(C(=O)N3CCN(C(=O)CCC(=O)NCCCCCC(=O)NCCOCCOCCOCCOCCOCCOCCOCCOCCOCCOCCOCCOCCOCCOCCOCCOCCOCCOCCOCCOCCOCCOCCOCCN=[N+]=[N-])CC3(C)C)nc12
[8]
  inhibition: inactive
[2]
  inhibition: inactive

## CC(C)c1cc(-c2ccc(F)cc2)nn2cc(C(=O)N3CCN(C(=O)CCC(=O)NCCOCCOCCOCCOCCOCCOCCn4cc(CCC(=O)NCC[C@H](NC(=O)[C@H](Cc5ccc(F)c(F)c5)NC(=O)Nc5ccc6c(CN7CCCC7)nn(Cc7c(Cl)cccc7Cl)c6c5)C(=O)NCc5ccccc5)nn4)CC3(C)C)nc12
[3]
  IC50: 3 µM
[4]
  IC50: 0.03 µM
[5]
  IC50: > 50 µM

## CC(C)c1cc(-c2ccc(F)cc2)nn2cc(C(=O)N3CCN(C(=O)CCC(=O)NCCCCC(=O)NCCOCCOCCOCCOCCOCCOCCOCCOCCOCCOCCOCCOCCOCCOCCOCCOCCOCCOCCOCCOCCOCCOCCOCCn4cc(CCC(=O)NCC[C@H](NC(=O)[C@H](Cc5ccc(F)c(F)c5)NC(=O)Nc5ccc6c(CN7CCCC7)nn(Cc7c(Cl)cccc7Cl)c6c5)C(=O)NCc5ccccc5)nn4)CC3(C)C)nc12
[9]
  inhibition: inactive
Homo sapiens
  inhibition: inactive
[8]
  inhibition: inactive
[1]
  inhibition: inactive
MDA-MB-231
  inhibition: inactive
[2]
  inhibition: inactive

## CC(C)c1cc(-c2ccc(F)cc2)nn2cc(C(=O)N3CCN(C(=O)CCC(=O)O)CC3(C)C)nc12
[6]
  IC50: 0.48 µM
[10]
  IC50: 0.002 µM
[5]
  IC50: 0.1 µM

## NCCOCCOCCOCCOCCOCCOCCOCCOCCn1cc(CCC(=O)NCC[C@H](NC(=O)[C@H](Cc2ccc(F)c(F)c2)NC(=O)Nc2ccc3c(CN4CCCC4)nn(Cc4c(Cl)cccc4Cl)c3c2)C(=O)NCc2ccccc2)nn1
[11]
  IC50: 0.01 µM
[3]
  IC50: 0.074 µM
[4]
  IC50: 0.097 µM
[12]
  inhibition: Active

## CC1(C)CN(C(=O)[C@H]2CC[C@H](C(=O)NCCOCCOCCOCCOCCOCCOCCn3cc(CCC(=O)NCC[C@H](NC(=O)[C@H](Cc4ccc(F)c(F)c4)NC(=O)Nc4ccc5c(CN6CCCC6)nn(Cc6c(Cl)cccc6Cl)c5c4)C(=O)NCc4ccccc4)nn3)CC2)CCN1C(=O)c1cn2nc(-c3ccc(F)cc3)cc(-c3ccc(F)cc3)c2n1
Homo sapiens
  inhibition: Active
[1]
  inhibition: Active
[2]
  inhibition: Active

## NCC[C@H](NC(=O)[C@H](Cc1ccc(F)c(F)c1)NC(=O)Nc1ccc2c(CN3CCCC3)nn(Cc3c(Cl)cccc3Cl)c2c1)C(=O)NCc1ccccc1 [RWJ-58259]
[11]
  IC50: 0.005 µM

## CC(C)c1cc(-c2ccc(F)cc2)nn2cc(C(=O)N3CCN(C(=O)CCC(=O)NCCOCCOCCOCCOCCOCCOCCOCCOCCOCCOCCOCCOCCOCCOCCOCCOCCOCCOCCOCCOCCOCCOCCOCCn4cc(CCC(=O)NCC[C@H](NC(=O)[C@H](Cc5ccc(F)c(F)c5)NC(=O)Nc5ccc6c(CN7CCCC7)nn(Cc7c(Cl)cccc7Cl)c6c5)C(=O)NCc5ccccc5)nn4)CC3(C)C)nc12
[11]
  IC50: 0.14 µM
[3]
  IC50: 0.15 µM
[6]
  IC50: 3.5 µM
[4]
  IC50: 0.18 µM
[7]
  inhibition: inactive
[13]
  IC50: 0.36 µM
[14]
  half-life at 10 µM: 5.6 h
[15]
  IC50: 3.3 µM
[5]
  IC50: 3.3 µM
